Compound activity deposited in PubChem BioAssay by several laboratories.
The list is not random: actives were taken first. Their share in the collection is about 0.73%.
Arbovirus inh: blocks arbovirus infection. inhibition, % at 10 µM. 200,000 compounds, 0.37% hits. arbovirus infection cell-based antiviral screen; in the data active means inhibition above about 30%
TNAP inh no acc: inhibitors of human TNAP without phosphate acceptor; P05186; purified TNAP, CDP-star luminescence, 30 min; inhibition, % at 20 µM; 200,000 compounds, 0.26% hits; AID 1012;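 active means tissue-nonspecific alkaline phosphatase inhibition above about 50% at 20 µM in the single-dose screen, limit read from the data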;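 further: 0% = DMSO negative control and 100% = EDTA positive control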
Target sequence (P05186 whole entry, looked up): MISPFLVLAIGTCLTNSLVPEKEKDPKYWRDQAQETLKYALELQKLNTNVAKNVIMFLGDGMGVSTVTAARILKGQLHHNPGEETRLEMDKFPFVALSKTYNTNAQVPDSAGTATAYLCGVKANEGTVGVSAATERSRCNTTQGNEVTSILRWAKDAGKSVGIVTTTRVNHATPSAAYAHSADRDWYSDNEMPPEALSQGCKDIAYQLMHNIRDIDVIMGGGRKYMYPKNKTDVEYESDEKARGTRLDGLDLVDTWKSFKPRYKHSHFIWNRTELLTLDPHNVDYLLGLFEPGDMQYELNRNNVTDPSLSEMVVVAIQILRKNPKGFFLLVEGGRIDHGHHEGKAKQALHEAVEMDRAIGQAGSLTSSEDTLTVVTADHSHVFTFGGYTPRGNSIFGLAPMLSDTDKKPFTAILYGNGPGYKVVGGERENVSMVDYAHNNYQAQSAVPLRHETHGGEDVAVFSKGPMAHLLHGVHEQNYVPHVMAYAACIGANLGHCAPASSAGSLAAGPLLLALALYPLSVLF
TNAP inh hi DEA: TNAP (human) inhibition, high acceptor; AID 1135; inhibition, % at 20 µM; purified TNAP, CDP-star luminescence, 1 M DEA; P05186; 200,000 compounds, 0.03% hits;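 active means over 50% inhibition of tissue-nonspecific alkaline phosphatase at 20 µM in the single-dose screen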;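 further: plate controls were DMSO wells for no effect and EDTA-quenched wells as full inhibition for full effect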
TNAP act hi DEA: increases human TNAP activity under high phosphate acceptor concentration. P05186. purified TNAP, CDP-star luminescence, 1 M DEA, 30 min; active compounds read high; 0 = EDTA background, 1 = DMSO-only activity. activation factor at 20 µM. 200,000 tested, under 10 active. AID 1136;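 active means activation factor at least 2 at 20 µM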
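Measured by: Luminescent substrate turnover signal | Test system: Human TNAP | Input: TNAP 1/800 final | Dosing: 20 µM single point | Schedule: 30 min, room temperature | Controls: EDTA wells as negative control, DMSO wells as positive control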
PKD1 kinase inh: blocks activity of human protein kinase D1 | Q15139 | PKD1 kinase fluorescence polarization assay | inhibition, % (concentration not given with the values) | 200,000 compounds, 0.056% hits | AID 797; in the data active means inhibition above about 50%
The depositor's hits bear a star; i = inactive.

SMILES	Arbovirus inh	TNAP inh no acc	TNAP inh hi DEA	TNAP act hi DEA	PKD1 kinase inh
c1ccc(CSc2ccc(-c3cccnc3)nn2)nc1	30*	-98	-6	1.1	-1
O=C(NNC(=O)c1ccc(O)cc1O)c1ccc(Cl)cc1	-15	76*	0	1	-14
Cc1cc(=O)oc2n[nH]c(-c3ccccc3)c12	-2	92*	1	1	6
O=C1c2ccccc2-c2onc3ccc(NCCCn4ccnc4)c1c23	-26	31	21	0.8	94*
CC1(C)CC(=O)C2=C(C1)N(c1ccccc1)C(=O)C2(O)C(F)(F)F (stereo unspecified)	3	4	-1	1	-4
C/C(N)=C(/C#N)C(=O)CSc1n[nH]c(-c2cccs2)n1	4	62*	-4	1	0
COc1ccc(C(=O)N2CCN(Cc3cn[nH]c3-c3ccc(OC)cc3F)CC2)cc1	10	82*	-4	1	-1
Fc1ccccc1N1CCN(Cc2nc(-c3ccc(Cl)cc3Cl)no2)CC1	31*	-1	-3	1	-1
Fc1ccc2nc(Nc3nc4c(F)cccc4s3)sc2c1	34*	-102	-4	1	12
Cc1cc(C)c(NC(=O)COC(=O)CCc2ccc(S(=O)(=O)N3CCCCC3)cc2)c(C)c1	2	-18	-4	1	-1
O=[N+]([O-])c1cc(-c2n[nH]c(-c3ccccc3)n2)cc([N+](=O)[O-])c1	1	40	-3	1	18
Cc1cc(/C=C2/C(=N)N3C(c4ccccc4)=CSC3=NC2=O)c(C)n1-c1ccccc1	-9	8	-1	1	-3
COc1ccc(Cl)cc1NC(=O)CN1CCC(n2nnc3cc(C)ccc32)CC1	-8	i	-173	2.7*	7
Cc1cc(C)c2c(-n3cccc3)nn(CC#N)c2n1	2	-10	-4	1	-5
CSc1ncc(Cl)c(C(=O)Nc2cccc(C)c2)n1	3	-3	4	1	-5
Cc1cc(-c2nc3ncccc3o2)ccc1NC(=S)NC(=O)C(C)C	-5	-2	1	1	-6
CC1CCC(NC(=O)C2c3ccccc3C(=O)N2Cc2cccs2)CC1 (stereo unspecified)	3	-8	6	0.9	4
COc1ccc(-c2nc3n(n2)C(=O)CC(c2ccco2)S3)cc1 (stereo unspecified)	10	76*	0	1	0
COc1cc(C2N=C(c3ccccc3)NO2)cc(Br)c1O (stereo unspecified)	35*	-13	0	1	-8
COc1ccccc1NC(=O)Nc1nnc(CC(=O)Nc2ccccc2C)s1	-4	-4	-3	1	2
Cn1c(O)c(C2=c3ccccc3=NC2=O)[nH]c1=S	-7	10	46	0.5	0
CC1=CC2=NC(=O)/C(=C\c3cc(C)n(-c4ccc(F)cc4)c3C)C(=N)N2O1	4	-11	-1	1	0
CC1C(=O)NN=C1C(=O)N/N=C\c1ccc(O)cc1O (stereo unspecified)	-10	72*	11	0.9	6
CCC(=O)NC(=S)NNC(=O)c1ccc(O)cc1	-1	97*	7	0.9	4
O=C(c1n[nH]c2ccccc12)N1CCCCC1	5	82*	0	1	1
SMILES	Arbovirus inh	TNAP inh no acc	TNAP inh hi DEA	TNAP act hi DEA	PKD1 kinase inh
CCOC(=O)c1c(-c2ccc(C)c(C)c2)csc1NC(=O)C1CC=CCC1C(=O)O (stereo unspecified)	41*	-15	0	1	2
Fc1ccc(Br)cc1C1C=C(c2ccc(Br)cc2)Nc2ncnn21 (stereo unspecified)	71*	14	-1	1	6
Cc1ccccc1N=C1NC(=O)/C(=C/c2cccn2-c2cccc(C(=O)O)c2)S1	76*	-4	-4	1	-2
Cc1ccc(C2C=C(c3ccc4c(c3)OCO4)Nc3ncnn32)cc1 (stereo unspecified)	85*	-6	-1	1	-10
CC(C)CC(=O)NC(NCC1CCCO1)C(Cl)(Cl)Cl (stereo unspecified)	3	0	-1	1	-8
COc1ccc(-c2csc(NC(=O)c3cccs3)c2C(=O)O)cc1OC	24	-6	-4	1	-1
Oc1ccc(Nc2nc(NCC3CCCO3)c3ccccc3n2)cc1 (stereo unspecified)	41*	-8	-2	1	-1
Cc1c(Cl)c(=O)n2c(=O)c(Cl)c(C)n12	1	-6	0	1	-6
N=c1ncn(Cc2ccccc2)c2nc(SCCOc3ccccc3)[nH]c12	-4	6	-2	1	-20
COC(=O)CS(=O)(=O)c1ccsc1C(=O)Nc1ccc(F)cc1	-3	-9	-4	1	-11
CCS(=O)(=O)n1nc(-c2ccc(Cl)cc2)nc1SCc1ccccc1	-11	62*	-3	1	3
CC(C)C(=O)Nc1nnc(SCC(=O)N2c3ccccc3CC2C)s1 (stereo unspecified)	39*	-14	-3	1	0
CCOC(=O)c1sc(=NC(=O)c2ccccc2)n(C)c1C	-3	-3	1	1	-8
CC1(c2ccc([N+](=O)[O-])cc2)CC(C)(C)N(C(=O)c2ccccc2)c2ccccc21 (stereo unspecified)	34*	-8	-3	1	-2
Cc1ccc(C)c(-n2cc[nH]c2=S)c1	-5	-104	4	1	0
CCOc1ccc(-n2c(=O)c3c4c(sc3n(CC(=O)NCC3CCCO3)c2=O)CCCC4)cc1 (stereo unspecified)	9	-7	2	1	4
S=C(NCc1ccccc1)NN1CCOCC1	6	-7	-2	1	-3
Nc1nc(Cl)cc(N2CCC(c3cc(-c4ccc(Cl)cc4Cl)n[nH]3)CC2)n1	-45	56*	-1	1	-7
CN(c1ccccc1)c1ccc(/C=C(\CCC(=O)O)c2nc3ccccc3s2)cc1[N+](=O)[O-]	37*	8	15	0.9	3
Cc1cccc(S(=O)(=O)Nc2nc3ccccc3nc2NCc2ccco2)c1	33*	-3	0	1	6
Cc1cc(N2CCN(S(=O)(=O)c3ccc(Cl)cc3)CC2)c2ccccc2n1	36*	-2	-8	1.1	-1
Cc1ccc2ncccc2c1NC(=S)NC(=O)c1ccccc1	6	5	-1	1	-5
COc1ccc(OC)c(C(=O)CSc2nc3ncccc3[nH]2)c1	-8	63*	-2	1	-6
O=C(Nc1sc2c(c1C(=O)O)CCCCC2)c1ccccc1F	38*	-9	-3	1	5
CC(C)c1ccc(C(N)=S)cc1	13	-48	-5	1	-1
CCC(=O)Nc1ccc(N2CCOCC2)c(S(=O)(=O)Nc2ccc(OC)cc2)c1	-1	-4	0	1	-2
O=C(O)C1CN(c2ncccc2[N+](=O)[O-])C1	3	-2	-2	1	1
